Reference: ChEMBL document CHEMBL1124925, “Anticandidal properties of N3-(4-methoxyfumaroyl)-L-2,3-diaminopropanoic acid oligopeptides” (1990)
≈ marks a conversion by molar mass, not a printed value. Non-standard residues stand in square brackets, D forms with d. Residues, ends and D or L forms follow the SMILES beside them. *: point of attachment. Fumaryl(OMe) = COC(=O)/C=C/C(=O)*; Dap = NC[C@H](N)C(=O)O

These compounds were tested on Candida albicans (assay: In vitro antifungal activity against 16 clinical strains of Candida albicans.).
Type: functional
In short: (§1)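 MIC by serial dilution in liquid YNB medium containing sodium glutamate, inoculated at 10^4 cells/mL; growth read turbidimetrically at 660 nm after 24 h at 30 °C. Strains were 16 fresh clinical isolates collected at the Medical Academy of Gdansk plus standard strain ATCC 26278.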

Structure (SMILES) | MIC
COC(=O)/C=C/C(=O)NC[C@H](NC(=O)[C@H](C)NC(=O)[C@@H](N)CCSC)C(=O)O | 0.25 µg/mL (≈ 0.597 µM)
COC(=O)/C=C/C(=O)NC[C@H](NC(=O)[C@H](C)N)C(=O)N[C@@H](C)C(=O)O | 0.25 µg/mL (≈ 0.698 µM)
COC(=O)/C=C/C(=O)NC[C@H](NC(=O)[C@H](CNC(=O)/C=C/C(=O)OC)NC(=O)[C@@H](N)CCSC)C(=O)O | 0.25 µg/mL (≈ 0.458 µM)
COC(=O)/C=C/C(=O)NCC(N)C(=O)N[C@@H](CCSC)C(=O)N[C@@H](CNC(=O)/C=C/C(=O)OC)C(=O)O (some centres undefined) | 0.25 µg/mL (≈ 0.458 µM)
COC(=O)/C=C/C(=O)NC[C@H](NC(=O)[C@H](CCSC)NC(=O)[C@H](CCSC)NC(=O)[C@H](CCSC)NC(=O)[C@@H](N)CCSC)C(=O)O (H-MMMM[Dap](Fumaryl(OMe))-OH) | 0.25 µg/mL (≈ 0.337 µM)
COC(=O)/C=C/C(=O)NC[C@H](NC(=O)[C@H](CCSC)NC(=O)[C@H](CCSC)NC(=O)[C@@H](N)CCSC)C(=O)O (H-MMM[Dap](Fumaryl(OMe))-OH) | 0.25 µg/mL (≈ 0.41 µM)

Each compound was assayed on Candida epidermidis (assay: In vitro antifungal activity against Candida epidermidis OBS 6023.).

Structure (SMILES) | MIC
COC(=O)/C=C/C(=O)NC[C@H](NC(=O)[C@H](CCSC)NC(=O)[C@H](CCSC)NC(=O)[C@H](CCSC)NC(=O)[C@@H](N)CCSC)C(=O)O (H-MMMM[Dap](Fumaryl(OMe))-OH) | 75 µg/mL (≈ 101 µM)

The compounds below were run on Candida albicans (assay: In vitro antifungal activity against Candida albicans ATCC 26278.).
Type: functional
In short: as §1

Structure (SMILES) | MIC
COC(=O)/C=C/C(=O)NC[C@H](NC(=O)[C@H](C)NC(=O)[C@@H](N)CCSC)C(=O)O | 0.75 µg/mL (≈ 1.79 µM)
COC(=O)/C=C/C(=O)NC[C@H](NC(=O)[C@H](C)N)C(=O)N[C@@H](C)C(=O)O | 0.75 µg/mL (≈ 2.09 µM)
COC(=O)/C=C/C(=O)NC[C@H](NC(=O)[C@H](CNC(=O)/C=C/C(=O)OC)NC(=O)[C@@H](N)CCSC)C(=O)O | 0.75 µg/mL (≈ 1.37 µM)
COC(=O)/C=C/C(=O)NCC(N)C(=O)N[C@@H](CCSC)C(=O)N[C@@H](CNC(=O)/C=C/C(=O)OC)C(=O)O (some centres undefined) | 0.75 µg/mL (≈ 1.37 µM)
COC(=O)/C=C/C(=O)NC[C@H](NC(=O)[C@H](CCSC)NC(=O)[C@H](CCSC)NC(=O)[C@H](CCSC)NC(=O)[C@@H](N)CCSC)C(=O)O (H-MMMM[Dap](Fumaryl(OMe))-OH) | 0.5 µg/mL (≈ 0.675 µM)
COC(=O)/C=C/C(=O)NC[C@H](NC(=O)[C@H](CCSC)NC(=O)[C@H](CCSC)NC(=O)[C@@H](N)CCSC)C(=O)O (H-MMM[Dap](Fumaryl(OMe))-OH) | 0.75 µg/mL (≈ 1.23 µM)

Each compound was assayed on Candida albicans (assay: Tested for its rate of transport in Candida albicans ATCC 26278.).
Type: functional

Structure (SMILES) | Transport rate
COC(=O)/C=C/C(=O)NC[C@H](NC(=O)[C@H](N)CCSC)C(=O)N[C@H](CCSC)C(=O)O | 2 nM/min/mg
COC(=O)/C=C/C(=O)NC[C@H](NC(=O)[C@@H](CCSC)NC(=O)[C@@H](CCSC)NC(=O)[C@@H](N)CNC(=O)/C=C/C(=O)OC)C(=O)O | 1.2 nM/min/mg
COC(=O)/C=C/C(=O)NC[C@H](NC(=O)[C@H](C)N)C(=O)N[C@@H](C)C(=O)O | 0.9 nM/min/mg
COC(=O)/C=C/C(=O)NCC(N)C(=O)N[C@@H](CCSC)C(=O)N[C@@H](CNC(=O)/C=C/C(=O)OC)C(=O)O (some centres undefined) | 1.4 nM/min/mg

What follows are compounds tested on Candida albicans (assay: Tested for its intracellular cleavage rate in Candida albicans ATCC 26278.).
Type: functional
In short: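 Cell-free extract came from cells grown overnight on Sabouraud medium at 30 °C with vigorous shaking. Cells were washed and extracted in 0.05 M phosphate buffer, pH 6.5; protein was measured by Lowry (Layne modification). Peptides at 200 μM in 0.005 M phosphate buffer were incubated with extract at 30 °C for 30 min. Samples were taken every 10 min and released amino acid was measured by Cd-ninhydrin.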

Structure (SMILES) | Cleavage rate
COC(=O)/C=C/C(=O)NC[C@H](NC(=O)[C@H](C)NC(=O)[C@@H](N)CCSC)C(=O)O | 15.2 nM/min/mg
COC(=O)/C=C/C(=O)NC[C@H](NC(=O)[C@H](C)N)C(=O)N[C@@H](C)C(=O)O | 5.4 nM/min/mg
COC(=O)/C=C/C(=O)NC[C@H](NC(=O)[C@H](CNC(=O)/C=C/C(=O)OC)NC(=O)[C@@H](N)CCSC)C(=O)O | 10 nM/min/mg
COC(=O)/C=C/C(=O)NCC(N)C(=O)N[C@@H](CCSC)C(=O)N[C@@H](CNC(=O)/C=C/C(=O)OC)C(=O)O (some centres undefined) | 3 nM/min/mg
COC(=O)/C=C/C(=O)NC[C@H](NC(=O)[C@H](CCSC)NC(=O)[C@H](CCSC)NC(=O)[C@H](CCSC)NC(=O)[C@@H](N)CCSC)C(=O)O (H-MMMM[Dap](Fumaryl(OMe))-OH) | 18.6 nM/min/mg
COC(=O)/C=C/C(=O)NC[C@H](NC(=O)[C@H](CCSC)NC(=O)[C@H](CCSC)NC(=O)[C@@H](N)CCSC)C(=O)O (H-MMM[Dap](Fumaryl(OMe))-OH) | 23.7 nM/min/mg

System: Candida epidermidis
Experiment: In vitro antifungal activity against Candida epidermidis OBS 6023.
Remark: another data set of the same source

Structure (SMILES) | MIC
COC(=O)/C=C/C(=O)NC[C@H](NC(=O)[C@H](C)NC(=O)[C@@H](N)CCSC)C(=O)O | 125 µg/mL (≈ 299 µM)
COC(=O)/C=C/C(=O)NC[C@H](NC(=O)[C@H](C)N)C(=O)N[C@@H](C)C(=O)O | 80 µg/mL (≈ 223 µM)
COC(=O)/C=C/C(=O)NC[C@H](NC(=O)[C@H](CNC(=O)/C=C/C(=O)OC)NC(=O)[C@@H](N)CCSC)C(=O)O | 125 µg/mL (≈ 229 µM)
COC(=O)/C=C/C(=O)NCC(N)C(=O)N[C@@H](CCSC)C(=O)N[C@@H](CNC(=O)/C=C/C(=O)OC)C(=O)O (some centres undefined) | 75 µg/mL (≈ 137 µM)
COC(=O)/C=C/C(=O)NC[C@H](NC(=O)[C@H](CCSC)NC(=O)[C@H](CCSC)NC(=O)[C@@H](N)CCSC)C(=O)O (H-MMM[Dap](Fumaryl(OMe))-OH) | 75 µg/mL (≈ 123 µM)

These compounds were tested on Saccharomyces cerevisiae (assay: In vitro antifungal activity against Saccharomyces cerevisiae ATCC 9763.).
Type: functional

Structure (SMILES) | MIC
COC(=O)/C=C/C(=O)NC[C@H](NC(=O)[C@H](C)NC(=O)[C@@H](N)CCSC)C(=O)O | 7.5 µg/mL (≈ 17.9 µM)
COC(=O)/C=C/C(=O)NC[C@H](NC(=O)[C@H](C)N)C(=O)N[C@@H](C)C(=O)O | 37.5 µg/mL (≈ 105 µM)
COC(=O)/C=C/C(=O)NC[C@H](NC(=O)[C@H](CNC(=O)/C=C/C(=O)OC)NC(=O)[C@@H](N)CCSC)C(=O)O | 150 µg/mL (≈ 275 µM)
COC(=O)/C=C/C(=O)NCC(N)C(=O)N[C@@H](CCSC)C(=O)N[C@@H](CNC(=O)/C=C/C(=O)OC)C(=O)O (some centres undefined) | 150 µg/mL (≈ 275 µM)
COC(=O)/C=C/C(=O)NC[C@H](NC(=O)[C@H](CCSC)NC(=O)[C@H](CCSC)NC(=O)[C@H](CCSC)NC(=O)[C@@H](N)CCSC)C(=O)O (H-MMMM[Dap](Fumaryl(OMe))-OH) | 37.5 µg/mL (≈ 50.6 µM)
COC(=O)/C=C/C(=O)NC[C@H](NC(=O)[C@H](CCSC)NC(=O)[C@H](CCSC)NC(=O)[C@@H](N)CCSC)C(=O)O (H-MMM[Dap](Fumaryl(OMe))-OH) | 100 µg/mL (≈ 164 µM)
